Test results published in ChEMBL document CHEMBL1275449, “Potent in vitro antifungal activities of naturally occurring acetylenic acids” (Antimicrob Agents Chemother, 2008).
Converted amounts (≈) assume the structure as drawn. The source made the active and inactive calls. The rule behind the calls is not given here.

Key:
[1] = test system: Aspergillus flavus; experiment: Antifungal activity against Aspergillus flavus ATCC 204304 after 48 h by CLSI method; conditions: ATCC 204304, 48 h
[2] = test system: Aspergillus niger; experiment: Antifungal activity against Aspergillus niger ATCC 16404 after 48 h by CLSI method; conditions: ATCC 16404, 48 h
[3] = test system: Trichophyton mentagrophytes; experiment: Antifungal activity against Trichophyton mentagrophytes ATCC MYA-4439 by CLSI method; assay type: functional, organism-based
Method in brief: (§1)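 Growth scraped from 1- to 6-week-old potato dextrose slants and filtered through Miracloth. Diluted in 5% Alamar blue-RPMI 1640 (MOPS pH 7.0) to 2.7 × 10⁴ CFU/ml. Eleven twofold dilutions in duplicate. Fluorescence at 544 nm excitation/590 nm emission read before and after 35°C, 5 days. IC50 fitted from percent growth. MIC taken as no detectable growth; MFC from clear or blue wells plated on PD agar.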

[4] = test system: Cryptococcus neoformans; experiment: Antifungal activity against Cryptococcus neoformans ATCC 66031 after 72 hrs by CLSI method; assay type: functional, organism-based; conditions: ATCC 66031, 72 h
Method in brief: (§2)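 SD broth replaced RPMI because growth in RPMI was poor; other CLSI conditions were kept. Inoculum was 1.5 × 10³ CFU/ml from colonies on SD agar, checked by plating. Twofold serial dilutions (11 concentrations) in 20% DMSO-saline were tested in duplicate. OD530 was read before and after incubation at 35°C for 72 h. Percent growth gave IC50; the MIC is the lowest concentration with no detectable growth.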

[5] = test system: Candida parapsilosis; experiment: Antifungal activity against Candida parapsilosis ATCC 22019 after 48 hrs by CLSI method; assay type: functional, organism-based; conditions: Lodderomyces parapsilosis, ATCC 22019, 48 h
Method in brief: (§3)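 Yeast suspensions made from 3-5 colonies off 24-72 h SD agar plates in saline. They were diluted by OD630 standard curve in RPMI 1640 (0.2% dextrose, 0.03% glutamine, 0.165 M MOPS, pH 7.0) to 1.5 × 10³ CFU/ml. Twofold dilutions (11 concentrations, 20% DMSO-saline) run in duplicate. OD530 read before and after 35°C, 48 h. Line values are top test concentrations; no-growth endpoints give MIC/MFC.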

[6] = test system: Candida albicans; experiment: Antifungal activity against Fluconazole resistant Candida albicans clinical isolate 1 after 48 hrs by CLSI method; assay type: functional, organism-based
Method in brief: (§4)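 CLSI broth microdilution. Colonies from 24–72 h SD agar suspended in saline and sized by OD630 standard curve. Inoculum 1.5 × 10³ CFU/ml (final) in RPMI 1640 (0.2% dextrose, 0.03% glutamine, 0.165 M MOPS, pH 7.0). Twofold dilutions (11 levels) from 20% DMSO-saline, in duplicate. 35°C for 48 h, OD530 read before and after. IC50 fitted from % growth. MIC: no detectable growth. MFC: subculture onto SD agar.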

[7] = test system: Aspergillus flavus; experiment: Antifungal activity against Aspergillus flavus ATCC 204304 at 10.8 uM after 48 hrs by CLSI method; assay type: functional, organism-based
[8] = test system: Candida albicans; experiment: Antifungal activity against Fluconazole resistant Candida albicans clinical isolate 17 after 48 hrs by CLSI method; assay type: functional, organism-based
Method in brief: as §4

[9] = test system: Candida albicans; experiment: Antifungal activity against Candida albicans ATCC 90028 after 48 hrs by CLSI method; assay type: functional, organism-based; conditions: ATCC 90028, 48 h
Method in brief: as §4

[10] = test system: Aspergillus fumigatus; experiment: Antifungal activity against Aspergillus fumigatus ATCC 90906 after 48 h by CLSI method; conditions: ATCC 90906, 48 h
[11] = test system: Pichia kudriavzevii; experiment: Antifungal activity against Candida krusei ATCC 6258 after 48 hrs by CLSI method; assay type: functional, organism-based; conditions: ATCC 6258, 48 h
Method in brief: (§5)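 Candida inocula came from 24–72-h SD agar colonies suspended in saline. They were diluted by OD630 standard curve into RPMI 1640 (0.2% dextrose, 0.03% glutamine, 0.165 M MOPS, pH 7.0) to 1.5 × 10³ CFU/ml. Compounds were run as 11 twofold dilutions in 20% DMSO-saline, in duplicate, at 35°C for 48 h, with OD530 read before and after. Percent growth at the top concentration, IC50, MIC, and MFC (SD agar plating) were derived.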

[12] = test system: Trichophyton mentagrophytes; experiment: Antifungal activity against Trichophyton mentagrophytes ATCC 9533 by CLSI method; assay type: functional, organism-based
Method in brief: as §1

[13] = test system: Trichophyton rubrum; experiment: Antifungal activity against Trichophyton rubrum ATCC 10218 by CLSI method; assay type: functional, organism-based
Method in brief: as §1

[14] = test system: Aspergillus fumigatus; experiment: Antifungal activity against Aspergillus fumigatus ATCC 204305 after 48 h by CLSI method; conditions: ATCC 204305, 48 h
[15] = test system: Aspergillus niger; experiment: Antifungal activity against Aspergillus niger ATCC 16404 at 10.8 uM after 48 hrs by CLSI method; assay type: functional, organism-based
[16] = test system: Cryptococcus neoformans; experiment: Antifungal activity against Cryptococcus neoformans ATCC 90113 after 72 hrs by CLSI method; assay type: functional, organism-based; conditions: ATCC 90113, 72 h
Method in brief: as §2

[17] = test system: Candida albicans; experiment: Antifungal activity against Candida albicans ATCC 200955 after 48 hrs by CLSI method; assay type: functional, organism-based; conditions: ATCC 200955, 48 h
Method in brief: as §4

[18] = test system: Nakaseomyces glabratus; experiment: Antifungal activity against Candida glabrata ATCC 90030 after 48 hrs by CLSI methodCandida glabrata; assay type: functional, organism-based; conditions: ATCC 90030, 48 h
Method in brief: as §5

[19] = test system: Candida albicans; experiment: Antifungal activity against Candida albicans ATCC 32354 after 48 hrs by CLSI method; assay type: functional, organism-based; conditions: ATCC 32354, 48 h
Method in brief: as §4

[20] = test system: Candida albicans; experiment: Antifungal activity against Candida albicans ATCC 14053 after 48 hrs by CLSI method; assay type: functional, organism-based; conditions: ATCC 14053, 48 h
Method in brief: as §4

[21] = test system: Trichophyton rubrum; experiment: Antifungal activity against Trichophyton rubrum ATCC MYA-4438 by CLSI method; assay type: functional, organism-based
Method in brief: as §1

[22] = test system: Candida albicans; experiment: Antifungal activity against Candida albicans ATCC 60193 after 48 hrs by CLSI method; assay type: functional, organism-based; conditions: ATCC 60193, 48 h
Method in brief: as §4

[23] = test system: Candida tropicalis; experiment: Antifungal activity against Candida tropicalis ATCC 750 after 48 hrs by CLSI method; assay type: functional, organism-based; conditions: ATCC 750, 48 h
Method in brief: as §3

## C[C@@H]1[C@H](O)[C@@H](C)/C=C/C=C/C=C/C=C/C=C/C=C/C=C/[C@H](O[C@@H]2O[C@H](C)[C@@H](O)[C@H](N)[C@@H]2O)C[C@@H]2O[C@](O)(C[C@@H](O)C[C@@H](O)[C@H](O)CC[C@@H](O)C[C@@H](O)CC(=O)O[C@H]1C)C[C@H](O)[C@H]2C(=O)O [AMPHOTERICIN B]
[1]
  IC50: 1500 nM
  MIC: 2.7 µM (≈ 2.5 µg/mL)
[2]
  IC50: 900 nM
  MIC: 2 µM (≈ 1.85 µg/mL)
[3]
  IC50: 900 nM
  MFC: 1.4 µM (≈ 1.29 µg/mL)
  MIC: 1.4 µM (≈ 1.29 µg/mL)
[4]
  IC50: 80 nM
  MFC: 0.34 µM (≈ 0.314 µg/mL)
  MIC: 0.34 µM (≈ 0.314 µg/mL)
[5]
  IC50: 300 nM
  MFC: 5.4 µM (≈ 4.99 µg/mL)
  MIC: 2 µM (≈ 1.85 µg/mL)
[6]
  IC50: 200 nM
  MFC: 1.4 µM (≈ 1.29 µg/mL)
  MIC: 1 µM (≈ 0.924 µg/mL)
[7]
  Activity: inactive
[8]
  IC50: 200 nM
  MFC: 1.4 µM (≈ 1.29 µg/mL)
  MIC: 1 µM (≈ 0.924 µg/mL)
[9]
  MFC: 1.4 µM (≈ 1.29 µg/mL)
  MIC: 1 µM (≈ 0.924 µg/mL)
[10]
  IC50: 900 nM
  MFC: 2.7 µM (≈ 2.5 µg/mL)
  MIC: 1.4 µM (≈ 1.29 µg/mL)
[11]
  MFC: 2.7 µM (≈ 2.5 µg/mL)
  MIC: 2 µM (≈ 1.85 µg/mL)
[12]
  IC50: 600 nM
  MFC: 2.7 µM (≈ 2.5 µg/mL)
  MIC: 2 µM (≈ 1.85 µg/mL)
[13]
  IC50: 600 nM
  MFC: 1.4 µM (≈ 1.29 µg/mL)
  MIC: 1.4 µM (≈ 1.29 µg/mL)
[14]
  IC50: 1200 nM
  MFC: 10.8 µM (≈ 9.98 µg/mL)
  MIC: 2 µM (≈ 1.85 µg/mL)
[15]
  Activity: inactive
[16]
  IC50: 300 nM
  MFC: 0.7 µM (≈ 0.647 µg/mL)
  MIC: 0.7 µM (≈ 0.647 µg/mL)
[17]
  IC50: 600 nM
  MFC: 2.7 µM (≈ 2.5 µg/mL)
  MIC: 2.7 µM (≈ 2.5 µg/mL)
[18]
  IC50: 400 nM
  MFC: 1.4 µM (≈ 1.29 µg/mL)
  MIC: 1.4 µM (≈ 1.29 µg/mL)
[19]
  MFC: 1.4 µM (≈ 1.29 µg/mL)
  MIC: 1 µM (≈ 0.924 µg/mL)
[20]
  MFC: 1.4 µM (≈ 1.29 µg/mL)
  MIC: 1 µM (≈ 0.924 µg/mL)
[21]
  IC50: 600 nM
  MFC: 5.4 µM (≈ 4.99 µg/mL)
  MIC: 1.4 µM (≈ 1.29 µg/mL)
[22]
  IC50: 200 nM
  MFC: 1.4 µM (≈ 1.29 µg/mL)
  MIC: 1 µM (≈ 0.924 µg/mL)
[23]
  IC50: 300 nM
  MFC: 1.4 µM (≈ 1.29 µg/mL)
  MIC: 1 µM (≈ 0.924 µg/mL)
